Test results from ChEMBL document CHEMBL4376862, “Synthesis and evaluation of novel chlorophyll a derivatives as potent photosensitizers for photodynamic therapy” (Eur J Med Chem, 2020).

What was measured:
A549 [1] = experiment: Phototoxicity against human A549 cells assessed as reduction in cell proliferation irradiated with 1 J/cm2 of 650 nanometer laser light preincubated for 24 hrs measured after 48 hrs by MTT assay; assay type: functional, cell-based; conditions: A549, light or radiation study
Method in brief: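 A549 cells seeded 5×10^4 cells/100 µL per well, given […] for 24 h, then 650 nm semiconductor laser at 1 J/cm2 (25 mW/cm2, 40 s); MTT 4 h, absorbance 570 nm; viability vs control; triplicate, mean ± SD.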

Mus musculus = experiment: Phototoxicity in ICR mouse assessed as change in auricles 0.45 mg/kg, iv in presence of 10 mW/cm2 light irradiation for 10 mins upto 7 days measured after 1day of light irradiation by H and E staining based microscopic analysis; assay type: organism-based; conditions: in vivo
A549 [2] = experiment: Induction of apoptosis in human A549 cells assessed as necrotic cell in presence of 1J/cm2 light irradiation measured after 4 hrs by annexin V-FITC and propidium iodide staining based flow cytometric analysis (reference value: 0.00%); assay type: functional
Method in brief: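 After PDT at 1 J/cm2, A549 cells collected 4 h later, stained with annexin V-FITC and propidium iodide per kit instructions; flow cytometry with at least 10,000 events per sample.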

[3] = Dark toxicity in human A549 cells assessed as reduction in cell viability incubated under dark for 24 hrs measured after 48 hrs by MTT assay; assay type: cell-based; conditions: read-out: TC50
Method in brief: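 A549 cells seeded at 5×10^4 cells/100 µL per well for 24 h, treated in the dark with […] (so in the source) for 24 h; MTT added 4 h, absorbance 570 nm, 48 h later; viability as OD treated/OD control; triplicate, mean ± SD.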

[4] = Drug uptake in BALB/c nude mouse xenografted with A549 cells assessed as drug level in kidney at 0.3 mg/kg, iv measured at 12 hrs by fluorescence assay; assay type: ADME, organism-based; conditions: in vivo
Method in brief: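 A549 tumor-bearing mice dosed via tail vein (1 mg/kg in methods; 0.3 mg/kg in text) at tumors ~150–170 mm3, n = 3; whole-body imaging 0–24 h; at 6 and 12 h mice killed, heart, liver, spleen, lung, kidney, brain, tumor imaged ex vivo, excitation 420 nm, emission 650 nm.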

Drug uptake [4] | SMILES | IC50 (A549 [1]) [µM] | Activity (Mus musculus) | Activity (A549 [2]) [%] | CC50 at 24 h [3] [µM]
Not Active | CCC1=C(C)c2cc3[nH]c(cc4nc(c5c6[nH]c(cc1n2)c(C)c6C(=O)C5)[C@@H](CCC(=O)NCC(=O)CCC(=O)O)[C@@H]4C)c(C)c3C(C)OCCO (stereo not given in full) | 0.99 | Non-Toxic | 0.7 | 8.88
Not Active | CCCCOC(C)c1c(C)c2cc3nc(c4c5[nH]c(cc6nc(cc1[nH]2)C(C)=C6CC)c(C)c5C(=O)C4)[C@@H](CCC(=O)NCC(=O)CCC(=O)O)[C@@H]3C (stereo not given in full) | 0.23 | Non-Toxic | 10.92 | 2.01
